Source: ChEMBL document CHEMBL3124927, “New C(4)- and C(1)-derivatives of furo[3,4-c]pyridine-3-ones and related compounds: evidence for site-specific inhibition of the constitutive proteasome and its immunoisoform” (Bioorg Med Chem Lett, 2014)
Values belong to the compound of their own block, whether it stands above or below them. Calls of active or inactive are those of the source. No cut-off for these calls is given here.

Key:
[1] = Inhibition of 20s constitutive proteasome beta 2 subunit trypsin-like activity in rabbit erythrocytes using Boc-LRR-AMC as substrate incubated for 15 mins prior to substrate addition measured after 45 mins by fluorescence assay; type: cell-based, Oryctolagus cuniculus
Outline: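 Purified rabbit erythrocyte constitutive 20S fraction, 0.27 nM enzyme, pre-incubated 15 min with or without inhibitor, then Boc-LRR-AMC added. Buffer at pH 7.5. Fluorescence read-out. IC50 is from a plot of percent inhibition against inhibitor concentration, Hill-equation fit.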

[2] = target: T1, Proteasome component C5 (Homo sapiens) (UniProt P20618); assay: Inhibition of 20s immunoproteasome beta 1 subunit caspase-like activity in human blood monocytes using Z-LLE-betaNA as substrate at 100 uM preincubated for 2 mins followed by substrate addition by fluorescence assay; type: cell-based
T1 sequence (whole entry): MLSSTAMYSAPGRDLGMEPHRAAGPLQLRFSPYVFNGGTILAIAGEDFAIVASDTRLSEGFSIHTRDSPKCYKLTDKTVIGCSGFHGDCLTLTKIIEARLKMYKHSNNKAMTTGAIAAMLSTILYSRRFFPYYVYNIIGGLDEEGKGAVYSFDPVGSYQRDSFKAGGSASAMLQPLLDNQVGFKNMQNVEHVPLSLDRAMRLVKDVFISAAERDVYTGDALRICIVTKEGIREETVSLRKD
Outline: (§1)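 Purified immunoproteasome 20S fraction, run like the constitutive assay but with a 2-min pre-incubation with inhibitor before adding the respective substrate. Fluorescence read-out. IC50 is from percent inhibition versus concentration, fitted with a Hill-number equation.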

[3] = target: T2, Proteasome Macropain subunit MB1 (Homo sapiens) (UniProt P28074); assay: Inhibition of 20s immunoproteasome beta 5 subunit chymotrypsin-like activity in human blood monocytes using Suc-LLVY-AMC as substrate at 100 uM preincubated for 2 mins followed by substrate addition by fluorescence assay; type: cell-based; outline: as §1
T2 sequence (whole entry): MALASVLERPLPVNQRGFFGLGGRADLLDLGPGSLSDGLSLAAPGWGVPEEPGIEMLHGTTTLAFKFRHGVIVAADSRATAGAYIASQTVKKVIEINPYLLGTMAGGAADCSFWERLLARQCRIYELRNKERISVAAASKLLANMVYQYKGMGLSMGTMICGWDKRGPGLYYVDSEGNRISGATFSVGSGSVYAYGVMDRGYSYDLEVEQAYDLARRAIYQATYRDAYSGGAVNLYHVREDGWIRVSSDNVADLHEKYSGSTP

Oryctolagus cuniculus [4] = organism: Oryctolagus cuniculus; assay: Inhibition of 20s constitutive proteasome beta 5 subunit chymotrypsin-like activity in rabbit erythrocytes using Suc-LLVY-AMC as substrate at 50 uM incubated for 15 mins prior to substrate addition measured after 45 mins by fluorescence assay relative to control; type: cell-based
Outline: (§2)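 Purified rabbit erythrocyte constitutive 20S fraction, 0.27 nM enzyme, pre-incubated 15 min with or without inhibitor before substrate addition. Buffer pH 7.5: 20 mM Tris, 1 mM DTT, 10% glycerol, 0.02% (w/v) SDS. Fluorescence read-out. IC50 is from a percent inhibition versus concentration plot, fitted with a Hill-type equation.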

Oryctolagus cuniculus [5] = organism: Oryctolagus cuniculus; assay: Inhibition of 20s constitutive proteasome beta 1 subunit caspase-like activity in rabbit erythrocytes using Z-LLE-betaNA as substrate at 50 uM incubated for 15 mins prior to substrate addition measured after 45 mins by fluorescence assay relative to control; type: cell-based; outline: as §2
[6] = Inhibition of 20s constitutive proteasome beta 5 subunit chymotrypsin-like activity in rabbit erythrocytes using Suc-LLVY-AMC as substrate incubated for 15 mins prior to substrate addition measured after 45 mins by fluorescence assay; type: cell-based, Oryctolagus cuniculus; outline: as §2
[7] = target: Cathepsin B (Homo sapiens) (UniProt P07858); assay: Inhibition of human cathepsin B using Z-RR-AMC as substrate by fluorescence assay
Outline: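 Human cathepsin B fraction, Z-RR-AMC substrate, at 37 °C in 352 mM KH2PO4, 48 mM Na2HPO4, 1 mM EDTA, 1 mM DTT, pH 6. Fluorescence read-out. IC50 is from percent inhibition versus inhibitor concentration.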

[8] = target: T3, Calpain-1 catalytic subunit (Homo sapiens) (UniProt P07384); assay: Inhibition of human calpain-1 using Suc-LLVY-AMC as substrate by fluorescence assay
T3 sequence (whole entry): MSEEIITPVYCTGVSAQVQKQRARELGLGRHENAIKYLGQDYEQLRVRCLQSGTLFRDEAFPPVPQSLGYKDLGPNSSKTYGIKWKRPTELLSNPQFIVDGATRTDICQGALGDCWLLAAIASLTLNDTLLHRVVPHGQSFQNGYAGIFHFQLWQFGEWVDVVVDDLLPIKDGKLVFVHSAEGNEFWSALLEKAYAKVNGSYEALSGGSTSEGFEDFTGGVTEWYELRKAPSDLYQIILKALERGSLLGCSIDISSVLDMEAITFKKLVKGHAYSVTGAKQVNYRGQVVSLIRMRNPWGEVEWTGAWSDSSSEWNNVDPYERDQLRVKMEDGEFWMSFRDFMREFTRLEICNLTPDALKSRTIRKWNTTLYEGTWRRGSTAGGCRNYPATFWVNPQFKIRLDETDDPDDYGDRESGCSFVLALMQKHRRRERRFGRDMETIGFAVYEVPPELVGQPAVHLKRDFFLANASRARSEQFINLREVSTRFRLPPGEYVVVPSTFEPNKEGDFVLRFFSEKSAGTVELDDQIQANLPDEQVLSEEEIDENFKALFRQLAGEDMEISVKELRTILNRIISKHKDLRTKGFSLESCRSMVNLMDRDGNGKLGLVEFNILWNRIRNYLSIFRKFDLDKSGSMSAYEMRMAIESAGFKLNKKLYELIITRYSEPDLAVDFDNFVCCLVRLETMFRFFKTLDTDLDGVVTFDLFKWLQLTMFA
Outline: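 Human calpain I fraction, Suc-LLVY-AMC substrate, at 25 °C in 50 mM Tris, 10 mM DTT with CaCl2, pH 7.2. Fluorescence read-out. IC50 is from percent inhibition versus inhibitor concentration.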

Oryctolagus cuniculus [9] = organism: Oryctolagus cuniculus; assay: Inhibition of 20s constitutive proteasome beta 1 subunit caspase-like activity in rabbit erythrocytes using Z-LLE-betaNA as substrate at 25 uM incubated for 15 mins prior to substrate addition measured after 45 mins by fluorescence assay relative to control; type: cell-based; outline: as §2
HeLa = assay: Cytotoxicity against human HeLa cells assessed as decrease cell attachment after 18 to 72 hrs by XTT assay; type: cell-based
Outline: (§3)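 HeLa cells seeded and handled as for the in-cell proteasome assay, then exposed to inhibitor for 18 or 72 h. Viability read as XTT reduction to formazan by mitochondrial dehydrogenases: 3 h with 1 mg/mL XTT, absorbance at 485 nm.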

[10] = tested on: mitochondrial dehydrogenase activity (cytotoxicity readout); assay: Cytotoxicity against human HeLa cells assessed as inhibition of mitochondrial dehydrogenase activity at 50 uM after 18 to 72 hrs by XTT assay relative to control; type: cell-based; conditions: read-out: INH; outline: as §3
[11] = target: Proteasome Macropain subunit (Homo sapiens) (UniProt P49721); assay: Inhibition of 20s immunoproteasome beta 2 subunit trypsin-like activity in human blood monocytes using Boc-LRR-AMC as substrate at 100 to 2000 nM preincubated for 2 mins followed by substrate addition by fluorescence assay; type: cell-based; outline: as §1
Sequence of Proteasome Macropain subunit (Homo sapiens) (P49721 whole entry): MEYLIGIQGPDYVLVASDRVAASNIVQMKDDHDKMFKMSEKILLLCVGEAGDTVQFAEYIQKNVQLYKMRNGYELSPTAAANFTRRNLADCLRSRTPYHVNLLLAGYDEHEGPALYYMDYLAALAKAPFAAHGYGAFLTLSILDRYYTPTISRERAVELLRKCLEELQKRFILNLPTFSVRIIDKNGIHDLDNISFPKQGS

[12] = target: T2, Proteasome Macropain subunit MB1 (Homo sapiens); assay: Inhibition of 20s immunoproteasome beta 5 subunit chymotrypsin-like activity in human blood monocytes using Suc-LLVY-AMC as substrate at 100 to 2000 nM preincubated for 2 mins followed by substrate addition by fluorescence assay; type: cell-based; outline: as §1

IC50 ([1]; read-out: IC50): 9.9 µM | inhibition [2]: inactive | inhibition [3]: inactive
Compound: O=c1c2cc(-c3ccccc3)sc2ncn1CCc1ccc(Cl)cc1

IC50 ([1]; read-out: IC50): 19.4 µM | inhibition (Oryctolagus cuniculus [5]): 25%
Compound: CCN(CC)CC(O)Cn1cnc2sc(-c3ccccc3)cc2c1=O (configuration not stated)
inhibition (Oryctolagus cuniculus [4]): 36%

IC50 [1]: Not Active | IC50 [6]: Not Active | inhibition [7]: inactive | inhibition [8]: inactive | inhibition (Oryctolagus cuniculus [9]): inactive
Compound: CC1(C)OC(=O)c2c1ccnc2Nc1ccc(S(N)(=O)=O)cc1

inhibition [7]: inactive | inhibition [8]: inactive | inhibition [11]: inactive | inhibition [12]: inactive
Compound: CC1(C)OC(=O)c2c1ccnc2NCc1ccccc1
Activity (HeLa): Toxic | cytotoxicity at 50 µM [10]: 35%
